Assay results reported in ChEMBL document CHEMBL4334504 (J Med Chem, 2019).
≈ marks a conversion by molar mass, not a printed value.

What was measured:
[1] = system: Clostridioides difficile; assay: Antibacterial activity against Clostridium difficile VPI 10463 ATCC 43255 assessed as bacterial growth inhibition incubated for 48 hrs under anaerobic condition by CLSI protocol based assay; type: functional; conditions: ATCC 43255 VPI 10463, 48 h
Summary of the method: (§1)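 Broth microdilution following CLSI guidance. Strains pre-grown anaerobically on BHIS agar (BHI plus yeast extract, vitamin K1, hemin) at 37 °C for 48 h. ~10^5 CFU/mL in BHIS broth added to serial compound dilutions. Incubated anaerobically at 37 °C for 48 h. MIC is the lowest concentration showing visible growth inhibition.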

[2] = system: Clostridioides difficile; assay: Antibacterial activity against Clostridium difficile 4118 ATCC BAA 1870 assessed as bacterial growth inhibition incubated for 48 hrs under anaerobic condition by CLSI protocol-based assay; type: functional; conditions: 4118 ATCC BAA 1870, 48 h; summary of the method: as §1
[3] = Effect on growth of Lactobacillus gasseri EX336960VC03 HM 400 measured after 48 hrs in 5% CO2 by CLSI method; conditions: lactobacillus gasseri ex336960vc03, 48 h
[4] = Effect on growth of Lactobacillus crispatus JV-V01 HM 103 measured after 48 hrs in 5% CO2 by CLSI method; conditions: lactobacillus crispatus jv-v01, 48 h
[5] = system: Bifidobacterium bifidum; assay: Effect on growth of Bifidobacterium bifidum 212A ATCC 11863 measured after 48 hrs in anerobic conditions by CLSI method; type: organism-based; conditions: in vivo
[6] = system: Lacticaseibacillus paracasei; assay: Effect on growth of Lactobacillus casei ATCC 334 measured after 48 hrs in 5% CO2 by CLSI method
[7] = system: Escherichia coli; assay: Effect on growth of Escherichia coli ATCC 25922 assessed as bacterial growth inhibition measured after 16 to 18 hrs by CLSI method; type: organism-based; conditions: in vivo
Summary of the method: (§2)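 CLSI microdilution. Colonies from TSA (16-20 h, 37 °C) suspended in PBS to 0.5 McFarland, then diluted in TSB to ~10^5 CFU/mL. Incubated with serial compound dilutions for 16-20 h at 37 °C. MIC is the lowest concentration inhibiting growth.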

[8] = system: Enterobacter cloacae; assay: Effect on growth of Enterobacter cloacae ATCC BAA 1143 assessed as bacterial growth inhibition measured after 16 to 18 hrs grown in tryptic soy medium by CLSI method; type: organism-based; conditions: in vivo; summary of the method: as §2

Row | Compound | MIC [1] [µM] | MIC [2] [µM] | also measured
1 | O=c1[nH]c(/C=C/c2ccco2)nc2c([N+](=O)[O-])csc12 | 27 (≈ 7.81 µg/mL) | 27 (≈ 7.81 µg/mL) | 
2 | COc1ccc(/C=C/c2nc3c([N+](=O)[O-])csc3c(=O)[nH]2)cc1 | 12 (≈ 3.95 µg/mL) | 12 (≈ 3.95 µg/mL) | 
3 | Cc1ncc([N+](=O)[O-])n1CCO [METRONIDAZOLE] | 1.5 (≈ 0.257 µg/mL) | 0.7 (≈ 0.12 µg/mL) | MIC [3]: > 1496 µM; MIC [4]: > 1496 µM; MIC [5]: > 1496 µM; MIC [6]: 47 µM (≈ 8.04 µg/mL)
4 | Cc1nc2c([N+](=O)[O-])csc2c(=O)n1CC(=O)OC(C)(C)C | 98 (≈ 31.9 µg/mL) | 49 (≈ 15.9 µg/mL) | 
5 | CN[C@H](CC(C)C)C(=O)N[C@H]1C(=O)N[C@@H](CC(N)=O)C(=O)N[C@H]2C(=O)N[C@H]3C(=O)N[C@H](C(=O)N[C@H](C(=O)O)c4cc(O)cc(O)c4-c4cc3ccc4O)[C@H](O)c3ccc(c(Cl)c3)Oc3cc2cc(c3O[C@@H]2O[C@H](CO)[C@@H](O)[C@H](O)[C@H]2O[C@H]2C[C@](C)(N)[C@H](O)[C@H](C)O2)Oc2ccc(cc2Cl)[C@H]1O [VANCOMYCIN] | 0.3 (≈ 0.435 µg/mL) | 0.7 (≈ 1.01 µg/mL) | MIC [3]: <= 1 uM; MIC [4]: <= 1 uM
6 | Cc1nc2c(C)csc2c(=O)[nH]1 | > 710 | > 710 | 
7 | O=c1[nH]c(/C=C/c2cccc(F)c2)nc2c([N+](=O)[O-])csc12 | 13 (≈ 4.12 µg/mL) | 13 (≈ 4.12 µg/mL) | 
8 | COc1ccc(-n2c(C)nc3c([N+](=O)[O-])csc3c2=O)cc1 | 101 (≈ 32 µg/mL) | 202 (≈ 64.1 µg/mL) | 
9 | O=[N+]([O-])c1csc2c(Cl)nc(/C=C/c3ccc(F)cc3)nc12 | 95 (≈ 31.9 µg/mL) | 95 (≈ 31.9 µg/mL) | 
10 | O=c1[nH]c(-c2ccccc2)nc2ccsc12 | > 560 | > 560 | 
11 | O=c1[nH]c(/C=C/c2ccccc2)nc2c([N+](=O)[O-])csc12 | 52 (≈ 15.6 µg/mL) | 13 (≈ 3.89 µg/mL) | 
12 | Cc1nc2ncccc2c(=O)[nH]1 | > 794 | > 794 | 
13 | Cc1nc2c([N+](=O)[O-])coc2c(=O)[nH]1 | 41 (≈ 8 µg/mL) | 41 (≈ 8 µg/mL) | MIC [3]: > 700 µM; MIC [7]: > 700 µM; MIC [4]: > 700 µM; MIC [8]: > 700 µM; MIC [5]: > 700 µM; MIC [6]: > 700 µM
14 | Cc1csc2c(O)ncnc12 | > 770 | > 770 | 
15 | Cc1nc2c([N+](=O)[O-])csc2c(=O)n1-c1ccc(C(C)C)cc1 | > 389 | > 389 | 
16 | Cc1nc2c([N+](=O)[O-])csc2c(=O)n1Cc1ccc(C#N)cc1 | 50 (≈ 16.3 µg/mL) | 25 (≈ 8.16 µg/mL) | 
17 | O=c1[nH]c(/C=C/c2ccc([N+](=O)[O-])cc2)nc2c([N+](=O)[O-])csc12 | 12 (≈ 4.13 µg/mL) | 24 (≈ 8.26 µg/mL) | 
18 | Cc1nc2c(F)cccc2c(=O)[nH]1 | > 718 | > 718 | 
19 | O=c1[nH]c(/C=C/c2ccc(O)cc2)nc2c([N+](=O)[O-])csc12 | 13 (≈ 4.1 µg/mL) | 26 (≈ 8.2 µg/mL) | 
20 | Cc1nc2cscc2c(=O)[nH]1 | 768 (≈ 128 µg/mL) | 192 (≈ 31.9 µg/mL) | 
21 | Cc1nc2c([N+](=O)[O-])cccc2c(=O)[nH]1 | 156 (≈ 32 µg/mL) | 312 (≈ 64 µg/mL) | MIC [3]: > 700 µM; MIC [7]: > 700 µM; MIC [4]: > 700 µM; MIC [8]: > 700 µM; MIC [5]: > 700 µM; MIC [6]: > 700 µM
22 | Cc1nc(Nc2ccccc2)c2scc([N+](=O)[O-])c2n1 | 14 (≈ 4.01 µg/mL) | 28 (≈ 8.02 µg/mL) | 
23 | Cc1nc2c([N+](=O)[O-])csc2c(=O)n1CC(=O)O | > 475 | > 475 | 
24 | O=C(O)c1ccc(/C=C/c2nc3c([N+](=O)[O-])csc3c(=O)[nH]2)cc1 | 184 (≈ 63.2 µg/mL) | 46 (≈ 15.8 µg/mL) | 
25 | O=c1[nH]c(-c2cccc([N+](=O)[O-])c2)nc2c([N+](=O)[O-])csc12 | 50 (≈ 15.9 µg/mL) | 50 (≈ 15.9 µg/mL) | 
26 | Cc1nc2c([N+](=O)[O-])csc2c(=O)n1Cc1cccc([N+](=O)[O-])c1 | 23 (≈ 7.97 µg/mL) | 23 (≈ 7.97 µg/mL) | 

Row | Compound | MIC [1] [µM] | MIC [2] [µM] | also measured
27 | Cc1nc2c(N)cccc2c(=O)[nH]1 | > 730 | > 730 | 
28 | O=[N+]([O-])c1csc2c(N3CCOCC3)nc(/C=C/c3ccc(F)cc3)nc12 | 166 (≈ 64.1 µg/mL) | 166 (≈ 64.1 µg/mL) | 
29 | Cc1nc2ccoc2c(=O)[nH]1 | > 852 | > 852 | 
30 | Cc1nc2c([N+](=O)[O-])csc2c(=O)n1-c1ccc(-c2ccccc2)cc1 | 176 (≈ 64 µg/mL) | 352 (≈ 128 µg/mL) | 
31 | O=c1c2scc([N+](=O)[O-])c2nc(/C=C/c2ccc(F)cc2)n1Cc1ccccc1 | 157 (≈ 64 µg/mL) | 157 (≈ 64 µg/mL) | 
32 | COc1ccc(Cn2c(C)nc3c([N+](=O)[O-])csc3c2=O)cc1 | 24 (≈ 7.95 µg/mL) | 24 (≈ 7.95 µg/mL) | 
33 | Cc1nc(Cl)c2scc([N+](=O)[O-])c2n1 | 34 (≈ 7.81 µg/mL) | 17 (≈ 3.9 µg/mL) | 
34 | GENTAMICIN |  |  | MIC [7]: 8 µM; MIC [8]: <= 1 uM
35 | Oc1ncnc2ccsc12 | 840 (≈ 128 µg/mL) | 420 (≈ 63.9 µg/mL) | 
36 | Cc1nc2c([N+](=O)[O-])csc2c(=O)n1CCc1ccccc1 | 13 (≈ 4.1 µg/mL) | 13 (≈ 4.1 µg/mL) | 
37 | O=c1[nH]cnc2ccc([N+](=O)[O-])cc12 | 335 (≈ 64 µg/mL) | 335 (≈ 64 µg/mL) | MIC [3]: > 700 µM; MIC [7]: > 700 µM; MIC [4]: > 700 µM; MIC [8]: > 700 µM; MIC [5]: > 700 µM; MIC [6]: > 700 µM
38 | Cc1nc2ccsc2c(=O)[nH]1 | 385 (≈ 64 µg/mL) | > 770 | 
39 | O=c1[nH]cnc2c([N+](=O)[O-])csc12 | 10 (≈ 1.97 µg/mL) | 20 (≈ 3.94 µg/mL) | 
40 | CCc1nc2c([N+](=O)[O-])csc2c(=O)[nH]1 | 35 (≈ 7.88 µg/mL) | 35 (≈ 7.88 µg/mL) | 
41 | Cc1nc2c([N+](=O)[O-])csc2c(=O)n1CC(=O)Nc1ccccc1 | 23 (≈ 7.92 µg/mL) | 46 (≈ 15.8 µg/mL) | 
42 | O=c1[nH]c(/C=C/c2cccs2)nc2c([N+](=O)[O-])csc12 | 13 (≈ 3.97 µg/mL) | 13 (≈ 3.97 µg/mL) | 
43 | Cc1nc2c([N+](=O)[O-])csc2c(=O)n1CC(=O)N1CCN(C)CC1 | 91 (≈ 32 µg/mL) | 91 (≈ 32 µg/mL) | 
44 | O=C(O)c1ccc(/C=C/c2nc3c([N+](=O)[O-])csc3c(=O)[nH]2)o1 | > 384 | > 384 | 
45 | Cc1nc2c([N+](=O)[O-])csc2c(=O)n1CC(=O)N1CCOCC1 | 94 (≈ 31.8 µg/mL) | 47 (≈ 15.9 µg/mL) | 
46 | N#Cc1ccc(/C=C/c2nc3c([N+](=O)[O-])csc3c(=O)[nH]2)cc1 | > 197 | > 197 | 
47 | CCCc1nc2c([N+](=O)[O-])csc2c(=O)[nH]1 | 67 (≈ 16 µg/mL) | 67 (≈ 16 µg/mL) | 
48 | C#Cc1ccc(/C=C/c2nc3c([N+](=O)[O-])csc3c(=O)[nH]2)cc1 | 12 (≈ 3.88 µg/mL) | 6 (≈ 1.94 µg/mL) | 
49 | Cc1nc2c([N+](=O)[O-])scc2c(=O)[nH]1 | 38 (≈ 8.03 µg/mL) | 38 (≈ 8.03 µg/mL) | MIC [3]: > 700 µM; MIC [7]: > 700 µM; MIC [4]: > 700 µM; MIC [8]: > 700 µM; MIC [5]: > 700 µM; MIC [6]: > 700 µM
50 | CCOC(=O)Cn1c(C)nc2c([N+](=O)[O-])csc2c1=O | 54 (≈ 16.1 µg/mL) | 54 (≈ 16.1 µg/mL) | 
51 | Cc1nc2c([N+](=O)[O-])csc2c(=O)n1-c1cccc(C(=O)O)c1 | 193 (≈ 63.9 µg/mL) | > 386 | 
52 | Cc1nc2c([N+](=O)[O-])csc2c(=O)n1Cc1ccccc1[N+](=O)[O-] | 23 (≈ 7.97 µg/mL) | 23 (≈ 7.97 µg/mL) | 
